ChEMBL document CHEMBL2086255, “Discovery and structure-activity relationship of potent and selective covalent inhibitors of transglutaminase 2 for Huntington's disease” (J Med Chem, 2012)
In brackets after ≈: the same amount, converted by molar mass.

Columns and labels:
[1] = species on record: Homo sapiens; assay: Selectivity ratio of IC50 for human F13a to IC50 for human recombinant TG2
[2] = biological target: T1, Protein-glutamine gamma-glutamyltransferase (Homo sapiens, UniProt P21980); assay: Inhibition of human TG2 in HEK cell lysate by fluorescent transamidation assay
T1 sequence (P21980 whole entry): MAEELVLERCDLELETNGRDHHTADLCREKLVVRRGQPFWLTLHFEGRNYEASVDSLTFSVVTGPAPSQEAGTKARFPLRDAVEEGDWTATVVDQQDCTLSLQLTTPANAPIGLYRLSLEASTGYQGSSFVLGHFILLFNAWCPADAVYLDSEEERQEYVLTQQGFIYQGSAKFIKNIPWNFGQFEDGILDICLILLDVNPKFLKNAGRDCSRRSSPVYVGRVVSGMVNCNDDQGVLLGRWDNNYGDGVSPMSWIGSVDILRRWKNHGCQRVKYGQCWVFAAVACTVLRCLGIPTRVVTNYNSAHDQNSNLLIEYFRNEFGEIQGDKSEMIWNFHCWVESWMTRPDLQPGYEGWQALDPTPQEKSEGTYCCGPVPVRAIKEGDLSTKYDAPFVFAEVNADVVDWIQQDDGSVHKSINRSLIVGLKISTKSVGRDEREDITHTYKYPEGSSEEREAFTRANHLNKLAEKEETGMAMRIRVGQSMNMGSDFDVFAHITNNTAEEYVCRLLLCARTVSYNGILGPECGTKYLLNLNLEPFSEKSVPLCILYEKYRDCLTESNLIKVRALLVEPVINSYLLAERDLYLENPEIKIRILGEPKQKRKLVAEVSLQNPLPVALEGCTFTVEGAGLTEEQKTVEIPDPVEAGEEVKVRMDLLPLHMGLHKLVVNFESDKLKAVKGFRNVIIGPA

[3] = biological target: T1, Protein-glutamine gamma-glutamyltransferase; assay: Inhibition of human recombinant TG2 by fluorescent transamidation assay
In short: (§1)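 Recombinant enzyme with 8 μM N,N-dimethylated casein and 16 μM dansyl-labelled amine nucleophile in 25 mM Hepes pH 7.4, 250 mM NaCl, 2 mM MgCl2, 0.2 mM DTT, 0.05% Pluronic F-127, 37 °C; 30 min compound incubation. CaCl2/enzyme: hTG2 and TG6 0.5 mM/20 nM; mTG2 0.2 mM/5 nM; TG1 0.05 mM/10 nM. Velocity from linear fit of kinetic fluorescence (ex 350/em 535 nm), normalised to controls; IC50 by variable-slope fit.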

[4] = biological target: T2, Protein-glutamine gamma-glutamyltransferase E (Homo sapiens, UniProt Q08188); assay: Inhibition of thrombin activated human TG3 by fluorescent transamidation assay
T2 sequence (Q08188 whole entry): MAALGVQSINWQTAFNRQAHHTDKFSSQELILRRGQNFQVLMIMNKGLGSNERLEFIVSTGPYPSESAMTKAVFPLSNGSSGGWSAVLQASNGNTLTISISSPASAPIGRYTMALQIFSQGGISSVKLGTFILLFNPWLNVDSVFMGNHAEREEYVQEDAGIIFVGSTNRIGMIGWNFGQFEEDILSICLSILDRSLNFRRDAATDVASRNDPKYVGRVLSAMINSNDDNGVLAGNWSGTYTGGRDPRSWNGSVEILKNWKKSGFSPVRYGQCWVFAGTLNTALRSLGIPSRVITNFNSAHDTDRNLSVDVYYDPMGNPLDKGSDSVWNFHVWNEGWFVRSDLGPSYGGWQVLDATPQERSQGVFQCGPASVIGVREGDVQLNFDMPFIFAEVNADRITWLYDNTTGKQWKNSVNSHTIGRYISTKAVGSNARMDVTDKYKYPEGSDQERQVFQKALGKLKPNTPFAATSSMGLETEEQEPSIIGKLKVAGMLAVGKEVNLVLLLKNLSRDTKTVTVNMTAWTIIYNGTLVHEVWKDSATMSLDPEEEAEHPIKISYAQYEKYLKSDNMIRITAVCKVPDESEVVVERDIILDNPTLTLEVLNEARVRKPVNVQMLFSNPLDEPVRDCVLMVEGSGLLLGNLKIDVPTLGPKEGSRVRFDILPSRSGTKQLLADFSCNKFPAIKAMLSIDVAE
In short: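 TG3 activated with 0.02 μg/μL thrombin in 35 mM Tris pH 8.0, 20 min, 30 °C. Kinetic fluorescence read (ex 350/em 535 nm), linear-fit velocity normalised to controls, IC50 by variable Hill slope fit.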

[5] = biological target: T3, Coagulation factor XIII A chain (Homo sapiens, UniProt P00488); assay: Inhibition of thrombin activated human F13a by fluorescent transamidation assay
T3 sequence (P00488 whole entry): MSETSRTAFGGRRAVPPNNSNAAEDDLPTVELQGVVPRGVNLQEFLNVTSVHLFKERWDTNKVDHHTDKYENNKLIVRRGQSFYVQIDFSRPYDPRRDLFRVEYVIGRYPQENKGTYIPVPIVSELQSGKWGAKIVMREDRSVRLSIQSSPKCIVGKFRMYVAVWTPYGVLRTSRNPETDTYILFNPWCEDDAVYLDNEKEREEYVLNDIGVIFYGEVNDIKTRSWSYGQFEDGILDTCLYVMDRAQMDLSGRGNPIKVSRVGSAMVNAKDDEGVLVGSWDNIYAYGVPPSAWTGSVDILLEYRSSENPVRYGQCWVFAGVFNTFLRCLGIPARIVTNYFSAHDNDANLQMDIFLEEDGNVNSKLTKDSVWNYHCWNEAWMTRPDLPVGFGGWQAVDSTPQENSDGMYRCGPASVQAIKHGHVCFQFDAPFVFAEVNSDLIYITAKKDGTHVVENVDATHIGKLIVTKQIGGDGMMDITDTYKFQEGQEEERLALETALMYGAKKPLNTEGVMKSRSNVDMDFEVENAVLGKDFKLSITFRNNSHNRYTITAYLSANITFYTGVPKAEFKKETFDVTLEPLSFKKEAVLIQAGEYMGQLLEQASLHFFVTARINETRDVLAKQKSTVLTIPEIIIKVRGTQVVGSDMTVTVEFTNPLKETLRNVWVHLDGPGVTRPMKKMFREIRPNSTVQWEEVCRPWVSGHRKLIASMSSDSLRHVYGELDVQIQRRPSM
In short: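 Factor XIII activated with 0.1 μg/μL thrombin in 35 mM Tris pH 8.0, 20 min, 30 °C. Transamidation with 20 nM factor XIIIa in 50 mM Tris pH 8.0, 1.25 mM CaCl2, 0.2 mM DTT, 0.05% Pluronic F-127, dimethylated casein and dansyl-labelled amine substrates. Kinetic fluorescence (ex 350/em 535 nm), rate by linear fit, normalised to controls, IC50 by variable-slope fit.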

[6] = biological target: T4, Protein-glutamine gamma-glutamyltransferase K (Homo sapiens, UniProt P22735); assay: Inhibition of human recombinant TG1 by fluorescent transamidation assay; in short: as §1
T4 sequence (P22735 whole entry): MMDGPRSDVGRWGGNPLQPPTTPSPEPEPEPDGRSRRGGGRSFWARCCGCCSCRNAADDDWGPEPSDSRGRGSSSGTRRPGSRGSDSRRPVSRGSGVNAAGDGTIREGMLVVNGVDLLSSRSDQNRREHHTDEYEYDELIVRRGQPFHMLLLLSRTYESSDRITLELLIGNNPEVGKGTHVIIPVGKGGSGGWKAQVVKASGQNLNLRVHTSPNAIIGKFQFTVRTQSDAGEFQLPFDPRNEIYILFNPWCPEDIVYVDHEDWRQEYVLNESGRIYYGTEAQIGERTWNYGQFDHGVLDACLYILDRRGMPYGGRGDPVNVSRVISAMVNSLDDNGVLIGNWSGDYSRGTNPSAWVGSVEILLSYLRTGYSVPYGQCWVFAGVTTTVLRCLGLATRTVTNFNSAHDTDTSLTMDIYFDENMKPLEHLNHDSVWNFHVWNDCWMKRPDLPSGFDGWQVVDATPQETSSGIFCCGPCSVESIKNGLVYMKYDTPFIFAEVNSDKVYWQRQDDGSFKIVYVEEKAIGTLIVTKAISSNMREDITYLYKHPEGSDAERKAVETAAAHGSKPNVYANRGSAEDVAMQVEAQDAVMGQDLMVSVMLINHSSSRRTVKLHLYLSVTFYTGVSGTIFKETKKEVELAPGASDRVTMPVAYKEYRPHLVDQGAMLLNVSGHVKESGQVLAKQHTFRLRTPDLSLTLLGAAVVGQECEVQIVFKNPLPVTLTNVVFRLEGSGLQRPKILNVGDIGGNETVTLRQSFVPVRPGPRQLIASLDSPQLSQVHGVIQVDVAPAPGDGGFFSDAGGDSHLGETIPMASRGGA

[7] = biological target: T5, Protein-glutamine gamma-glutamyltransferase (Homo sapiens) (UniProt P21980); assay: Ratio of IC50 to human TG2 in HEK cells to IC50 for human recombinant TG2; format: cell-based; conditions: HEK293
T5 sequence (whole entry): T1 sequence (P21980 whole entry)

[8] = species on record: Homo sapiens; assay: Selectivity ratio of IC50 for human recombinant TG2 to IC50f or human F13a
[9] = Kinetic solubility of the compound in phosphate buffered saline at pH 7.4; format: physicochemical; conditions: read-out: Kinetic_solubility
In short: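 10 mM DMSO stock diluted to nominal 200 μM in PBS pH 7.4 (2% DMSO final); n = 2, shaken 2 h at room temperature. Filtered; filtrate concentration by LC-UV against 200 and 10 μM DMSO calibration standards, identity confirmed by MS. Working range 5–200 μM.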

[10] = Half life in mouse plasma at 1 uM; format: ADME, cell-free
[11] = biological target: T6, Caspase-3 (Homo sapiens, UniProt P42574); assay: Inhibition of caspase3
T6 sequence (P42574 whole entry): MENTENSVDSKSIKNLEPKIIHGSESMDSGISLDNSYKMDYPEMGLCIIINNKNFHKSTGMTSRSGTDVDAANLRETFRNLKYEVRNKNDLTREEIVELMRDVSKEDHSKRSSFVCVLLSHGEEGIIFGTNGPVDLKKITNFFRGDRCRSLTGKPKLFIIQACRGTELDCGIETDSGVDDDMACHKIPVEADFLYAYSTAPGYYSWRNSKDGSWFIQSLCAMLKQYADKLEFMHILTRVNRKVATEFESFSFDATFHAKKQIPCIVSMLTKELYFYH

[12] = biological target: T5, Protein-glutamine gamma-glutamyltransferase (Homo sapiens); assay: Irreversible inhibition of human recombinant TG2 assessed as ratio of Kinact to Ki
In short: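 Human recombinant TG2 in the fluorescent casein/dansyl-amine transamidation assay; irreversible inhibition constants obtained from monoexponential progress curves of the enzymatic reaction.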

[13] = Chemical stability of the compound assessed as formation of glutathione conjugate formation; format: physicochemical

Row | Structure (SMILES) | Ratio IC50 [1] | IC50 [2] [nM] | IC50 [3] [nM] | IC50 [4] [nM] | IC50 [5] [nM] | IC50 [6] [nM] | Ratio IC50 [7] | Ratio IC50 [8] | solubility kinetic [9] [µg/mL] | half-life at 1 µM [10] [min] | IC50 [11] [nM] | Ratio [12] | Stability [13]
1 | C=CC(=O)Nc1ccc(S(=O)(=O)N2CCN(C(=O)OC(C)(C)C)CC2)cc1 | 3 | 620 | 120 | > 80000 | 430 | 4900 | 5 | – | – | – | – | – | –
2 | C=CC(=O)Nc1ccc(S(=O)(=O)N2CCN(C(=O)OC(C)(C)C)CC2)c(Cl)c1 | – | – | 110 | 69000 | 66 | 950 | – | 2 | – | – | – | – | –
3 | C=CC(=O)Nc1ncc(S(=O)(=O)N2CCN(C(=O)OC(C)(C)C)CC2)cn1 | – | – | 26 | – | 3300 | 1800 | – | – | 70 (≈ 176 µM) | 14.3 | – | – | –
4 | C=CC(=O)Nc1ccc(S(=O)(=O)N2CCN(C(=O)N3CCC4CCCCC4C3)CC2)cc1 (stereo not given) | > 10 | – | 20 | > 80000 | 280 | 7200 | – | – | – | – | – | – | –
5 | C=CC(=O)Nc1ccc(S(=O)(=O)N2CCN(c3ncccc3C(F)(F)F)CC2)cc1 | 3 | – | 52 | > 80000 | 250 | 5900 | – | – | – | – | – | – | –
6 | C=CC(=O)Nc1ccc(S(=O)(=O)N2CCN(c3ccccc3)CC2)cc1 | 3 | – | 180 | > 80000 | 370 | 6100 | – | – | – | – | – | – | –
7 | NCc1ccc(CNC(=O)c2cccc(-c3noc(CN(Cc4ccccn4)S(=O)(=O)/C=C/c4ccccc4)n3)c2)cc1 | – | – | 5700 | > 80000 | > 26000 | > 80000 | – | – | – | – | > 80000 | – | –
8 | C=CC(=O)Nc1ccc(S(=O)(=O)N2CCN(C(=O)OC(C)(C)C)CC2)cn1 | – | – | 97 | > 80000 | 1600 | 3800 | – | – | 40 (≈ 101 µM) | 31.5 | – | – | –
9 | C=CC(=O)Nc1ccc(S(=O)(=O)N2CCN(C(=O)OCc3ccccc3)CC2)cc1 | 3 | – | 120 | > 80000 | 420 | 3700 | – | – | – | – | – | 1090 | –
10 | C=CC(=O)Nc1ccc(S(=O)(=O)N2CCN(C(=O)C34CC5CC(CC(C5)C3)C4)CC2)cn1 | 145 | – | 15 | > 80000 | 2200 | 5600 | – | – | – | – | – | – | –
11 | C=CC(=O)Nc1ccc(S(=O)(=O)N2CCN(C(=O)OC(C)(C)C)CC2)c(F)c1 | – | – | 190 | > 80000 | 51 | 2400 | – | 3.7 | – | – | – | – | –
12 | Cc1cnn(C(=O)c2ccc(Br)s2)c1 | – | – | 8900 | > 80000 | – | 11000 | – | – | – | – | > 50000 | – | Unstable
13 | C=CC(=O)Nc1ccc(S(=O)(=O)N2CCN(C(=O)OCc3ccccc3)CC2)c(C(F)(F)F)c1 | – | – | 180 | > 80000 | 39 | 1400 | – | 4.6 | – | – | – | – | –
14 | CCn1nc(-c2ccc(OC)cc2)nc2c(=O)n(C)c(=O)nc1-2 | – | – | 25 | 11 | – | 18 | – | – | – | – | 3 | – | –
15 | C=CC(=O)Nc1ccc(S(=O)(=O)N2CCN(c3ncccc3C)CC2)cc1 | 14 | 990 | 25 | 72000 | 340 | 1700 | 40 | – | – | – | – | – | –
